For seven compounds, inhibition and Ki results are on record in ChEMBL document CHEMBL1146772, “Design, synthesis, and structure-activity relationship of new isobenzofuranone ligands of protein kinase C” (Bioorg Med Chem Lett, 2004).

One may read the inhibition as the drop in the measured response relative to a control, in per cent. Low values mean a response near the control, high ones a response far below the control. In general, Ki refers to a dissociation constant, usually derived from enzyme kinetics or from competition with a known ligand.

SMILES strings stand for the structures.

Experiment [1] addresses T1, Protein kinase C alpha type (Homo sapiens, UniProt P17252). As to the kind of experiment: Displacement of [3H]PDBu from PKC alpha at 100 uM; range 60 to 80. The method, boiled down: (§1)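 Competitive [3H]PDBu binding to recombinant human PKCα (Sf9-expressed), 4.3-4.8 nM, in 50 mM Tris-HCl pH 7.5 containing 4 mM CaCl2, 100 µg/mL sonicated phosphatidylserine, 4 mg/mL BSA and 10 nM [3H]PDBu. Incubation 2 h at 0 °C, then filtration on PEI-treated glass-fiber filters and scintillation counting. 10 µM TPA defined background/nonspecific binding. Ki derived using [3H]PDBu Kd 0.19 nM (Scatchard).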
(Loss of bound radioactivity is the signal in a displacement assay; it reports binding, not function.)

Experiment [2] addresses T1, Protein kinase C alpha type. In words: Binding affinity for protein kinase C alpha.
Experiment [3] has the same target. In words: Displacement of [3H]PDBu from PKC alpha at 100 uM; range 0 to 20. The method, boiled down:
as §1

Experiment [4] has the same target. As to the kind of experiment: Displacement of [3H]PDBu from PKC alpha at 100 uM; range 40 to 60. The method, boiled down: as §1
Experiment [5] shares this target. As to the kind of experiment: Displacement of [3H]PDBu from PKC alpha at 100 uM. The method, boiled down:
as §1

For experiment [6] the target is unchanged. As to the kind of experiment: Displacement of [3H]PDBu from PKC alpha at 100 uM; range 20 to 40. The method, boiled down:
as §1

For the compound `CCCCCCCCCCCCOc1cccc2c1C(=O)O[C@]2(CO)COC(C)=O`, the inhibition in experiment [1] was 75%. In addition, in experiment [2], the Ki was 540 nM.

As to `CC(=O)OC[C@@]1(CO)OC(=O)c2c(OCc3ccccc3)cccc21`, the inhibition constant Ki in experiment [2] was 540 nM. Also, in experiment [3], the inhibition was determined as 9%. The compound `CCCCCCCCCCOc1cccc2c1C(=O)O[C@]2(CO)COC(C)=O` returned an inhibition constant (Ki) in experiment [2] of 122 nM. Besides, the inhibition in experiment [4] turned out to be 59%. Take `CCCCCCCCCCCCOc1cccc2c1C(=O)O[C@@]2(CO)COC(=O)C(C)(C)C`: in experiment [2], the Ki is 122 nM. In the case of `C=CCOC(=O)Oc1cccc2c1C(=O)O[C@]2(CO)COC(C)=O`, the Ki in experiment [2] turned out to be 122 nM. The inhibition in experiment [5] amounted to 0%. Take `CCCCCCCCCCCCOc1cccc2c1C(=O)O[C@@]2(CO)COC(C)=O`: affinity in experiment [2] was put at a Ki of 540 nM. In experiment [6], this compound returned an inhibition of 35%. For the compound `CCCCCCCCCCOc1cccc2c1C(=O)O[C@@]2(CO)COC(C)=O`, affinity in experiment [2] was put at a Ki of 122 nM. The compound further displayed an inhibition in experiment [6] of 21%.
